Data published in ChEMBL document CHEMBL3763062, “Conformational Analysis of the Host-Defense Peptides Pseudhymenochirin-1Pb and -2Pa and Design of Analogues with Insulin-Releasing Activities and Reduced Toxicities” (J Nat Prod, 2015).
Converted amounts (≈) assume the structure as drawn. Residues, ends and D or L forms follow the SMILES beside them.

Columns and labels:
HUVEC = assay: Cytotoxicity against human HUVEC cells assessed as cell viability after 24 hrs by CellTiter-Glo luminescent assay; format: cell-based
In short: (§1)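 Human tumour lines and HUVEC were cultured at 37 °C in medium with antibiotics. Cells were seeded at 5 × 10³ cells/well and exposed to peptides (10⁻⁶–10⁻⁴ M) in triplicate for 24 h at 37 °C. Viability was read as ATP luminescence. IC50 is the mean concentration giving 50% cell death over at least three independent experiments.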

[1] = test system: Staphylococcus epidermidis; assay: Antibacterial activity against Staphylococcus epidermidis ATCC 12228 by microdilution method; format: functional
In short: (§2)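 Reference ATCC strains tested. The MIC was determined by standard broth microdilution in three independent experiments.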

[2] = Cytotoxicity against Swiss mouse RBC assessed as hemolytic activity […]; format: cell-based; settings: Erythrocyte
In short: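 Erythrocytes came from male NIH Swiss mice and were exposed to peptides at 1.6 × 10⁻⁶ to […]. IC50 is the mean concentration producing 50% haemolysis.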

MDA-MB-231 = assay: Cytotoxicity against human MDA-MB-231 cells assessed as cell viability after 24 hrs by CellTiter-Glo luminescent assay; format: functional, cell-based; settings: MDA-MB-231, 24 h; in short: as §1
Escherichia coli = assay: Antibacterial activity against Escherichia coli ATCC 25922 by microdilution method; format: functional; in short: as §2
[3] = Cytotoxicity in rat BRIN-BD11 cells assessed as LDH release at >1 uM after 20 mins by CytoTox96 assay; format: cell-based; settings: brin-bd11, 20 min
In short: (§3)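 BRIN-BD11 monolayers were exposed to peptides (10⁻¹¹ to 3 × 10⁻⁶ M; n = 6) for 20 min at 37 °C in KRB buffer with 5.6 mM glucose. LDH in the supernatant was quantified by a colorimetric kit and compared with 5.6 mM glucose alone.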

BRIN-BD11 = assay: (§4) Induction of insulin release in rat BRIN-BD11 cells after 20 mins by radioimmunoassay in presence of 5.6 mM glucose; format: functional
In short: (§5)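 BRIN-BD11 cells were seeded and allowed to attach overnight at 37 °C. They were then incubated 20 min at 37 °C with peptides (10⁻¹¹ to 3 × 10⁻⁶ M; n = 8) in KRB buffer with 5.6 mM glucose. Supernatant insulin was measured by radioimmunoassay, expressed as ng/10⁶ cells/20 min, and compared with 5.6 mM glucose alone.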

[4] = as §4; format: functional; settings: BRIN-BD11, 20 min, read-out: MEC; in short: as §5
HT-29 = assay: Cytotoxicity against human HT-29 cells assessed as cell viability after 24 hrs by CellTiter-Glo luminescent assay; format: functional, cell-based; settings: HT-29, 24 h; in short: as §1
[5] = Induction of insulin release in rat BRIN-BD11 cells at 3 uM after 20 mins in presence of 5.6 mM glucose by radioimmunoassay relative to control; format: functional; in short: as §5
Pseudomonas aeruginosa = assay: Antibacterial activity against Pseudomonas aeruginosa ATCC 27853 by microdilution method; format: functional; in short: as §2
Staphylococcus aureus = assay: Antibacterial activity against Staphylococcus aureus ATCC 25923 by microdilution method; format: functional; in short: as §2
A549 = assay: Cytotoxicity against human A549 cells assessed as cell viability after 24 hrs by CellTiter-Glo luminescent assay; format: functional, cell-based; settings: A549, 24 h; in short: as §1
[6] = Cytotoxicity in rat BRIN-BD11 cells assessed as LDH release at 1 or 3 uM after 20 mins by CytoTox96 assay; format: cell-based; settings: brin-bd11, 20 min; in short: as §3
[7] = Induction of insulin release in rat BRIN-BD11 cells at […] after 20 mins measured per 10^6 cells by radioimmunoassay in presence of 5.6 mM glucose (reference value: 0.97 to 1.05 ng); format: functional
[8] = Cytotoxicity in rat BRIN-BD11 cells assessed as LDH release at >= 1 uM after 20 mins by CytoTox96 assay; format: cell-based; settings: brin-bd11, 20 min; in short: as §3

## CC[C@H](C)[C@H](N)C(=O)N[C@@H](CCCCN)C(=O)N[C@H](C(=O)N1CCC[C@H]1C(=O)N[C@@H](CO)C(=O)N[C@@H](Cc1ccccc1)C(=O)N[C@@H](Cc1ccccc1)C(=O)N[C@@H](CCCNC(=N)N)C(=O)N[C@@H](CC(N)=O)C(=O)N[C@H](C(=O)N[C@@H](CC(C)C)C(=O)N[C@@H](CCCCN)C(=O)N[C@@H](CCCCN)C(=O)N[C@H](C(=O)NCC(=O)N[C@@H](CCCCN)C(=O)N[C@@H](CCC(=O)O)C(=O)N[C@@H](C)C(=O)N[C@H](C(=O)N[C@@H](CO)C(=O)N[C@@H](CC(C)C)C(=O)N[C@H](C(=O)N[C@@H](C)C(=O)NCC(=O)N[C@@H](C)C(=O)N[C@@H](CC(C)C)C(=O)N[C@@H](CCCCN)C(=O)N[C@@H](CCC(N)=O)C(=O)N[C@@H](CO)C(=O)O)[C@@H](C)CC)C(C)C)C(C)C)[C@@H](C)CC)[C@@H](C)CC
HUVEC
  IC50: 5.6 µM
[1]
  MIC: 2.5 µM (≈ 7.89 µg/mL)
[2]
  IC50: 30 µM
MDA-MB-231
  IC50: 6.6 µM
Escherichia coli
  MIC: 10 µM (≈ 31.6 µg/mL)
[3]
  Activity: Toxic
BRIN-BD11
  Activity: Dose-dependent effect
[4]
  minimal effective concentration: 0.0001 µM
HT-29
  IC50: 9.5 µM
[5]
  Activity: 530%
Pseudomonas aeruginosa
  MIC: 20 µM (≈ 63.1 µg/mL)
Staphylococcus aureus
  MIC: 5 µM (≈ 15.8 µg/mL)
A549
  IC50: 2.5 µM

## CC[C@H](C)[C@H](N)C(=O)N[C@@H](CCCCN)C(=O)N[C@H](C(=O)N1CCC[C@H]1C(=O)N[C@@H](CO)C(=O)N[C@@H](Cc1ccccc1)C(=O)N[C@@H](Cc1ccccc1)C(=O)N[C@H](CCCNC(=N)N)C(=O)N[C@@H](CC(N)=O)C(=O)N[C@H](C(=O)N[C@@H](CC(C)C)C(=O)N[C@@H](CCCCN)C(=O)N[C@@H](CCCCN)C(=O)N[C@H](C(=O)NCC(=O)N[C@@H](CCCCN)C(=O)N[C@@H](CCC(=O)O)C(=O)N[C@@H](C)C(=O)N[C@H](C(=O)N[C@@H](CO)C(=O)N[C@@H](CC(C)C)C(=O)N[C@H](C(=O)N[C@@H](C)C(=O)NCC(=O)N[C@@H](C)C(=O)N[C@@H](CC(C)C)C(=O)N[C@@H](CCCCN)C(=O)N[C@@H](CCC(N)=O)C(=O)N[C@@H](CO)C(=O)O)[C@@H](C)CC)C(C)C)C(C)C)[C@@H](C)CC)[C@@H](C)CC
HUVEC
  IC50: 27 µM
[1]
  MIC: 40 µM (≈ 126 µg/mL)
[2]
  IC50: > 100 µM
MDA-MB-231
  IC50: 20 µM
Escherichia coli
  MIC: 2.5 µM (≈ 7.89 µg/mL)
[4]
  minimal effective concentration: 0.0003 µM
[6]
  Activity: Non-toxic
HT-29
  IC50: 35 µM
[5]
  Activity: 190%
Pseudomonas aeruginosa
  MIC: 10 µM (≈ 31.6 µg/mL)
Staphylococcus aureus
  MIC: 80 µM (≈ 253 µg/mL)
A549
  IC50: 7.2 µM

## C[C@H](N)C(=O)O [ALANINE]
[7]
  Activity: 4.2 ng

## H-GIFPIFAKLLGKVIKVASSLISKGRTK-OH [listing 1 of 2 here]
HUVEC
  IC50: 5 µM
[8]
  Activity: Toxic
[2]
  IC50: 4 µM
MDA-MB-231
  IC50: 4.3 µM
HT-29
  IC50: 5.6 µM
A549
  IC50: 2.5 µM

## CC[C@H](C)[C@H](N)C(=O)N[C@@H](CCCCN)C(=O)N[C@H](C(=O)N1CCC[C@H]1C(=O)N[C@@H](CO)C(=O)N[C@@H](Cc1ccccc1)C(=O)N[C@@H](Cc1ccccc1)C(=O)N[C@@H](CCCNC(=N)N)C(=O)N[C@@H](CC(N)=O)C(=O)N[C@H](C(=O)N[C@@H](CC(C)C)C(=O)N[C@@H](CCCCN)C(=O)N[C@@H](CCCCN)C(=O)N[C@H](C(=O)NCC(=O)N[C@@H](CCCCN)C(=O)N[C@H](CCCCN)C(=O)N[C@@H](C)C(=O)N[C@H](C(=O)N[C@@H](CO)C(=O)N[C@@H](CC(C)C)C(=O)N[C@H](C(=O)N[C@@H](C)C(=O)NCC(=O)N[C@@H](C)C(=O)N[C@@H](CC(C)C)C(=O)N[C@@H](CCCCN)C(=O)N[C@@H](CCC(N)=O)C(=O)N[C@@H](CO)C(=O)O)[C@@H](C)CC)C(C)C)C(C)C)[C@@H](C)CC)[C@@H](C)CC
HUVEC
  IC50: 5 µM
[8]
  Activity: Toxic
[2]
  IC50: 19 µM
MDA-MB-231
  IC50: 3.6 µM
[4]
  minimal effective concentration: 0.0003 µM
HT-29
  IC50: 11 µM
A549
  IC50: 2.1 µM

## H-GIFPIFAKLLGKVIKVASSLISKGRTK-OH [listing 2 of 2 here]
[4]
  minimal effective concentration: 0.001 µM

## CC[C@H](C)[C@H](NC(=O)CN)C(=O)N[C@@H](Cc1ccccc1)C(=O)N1CCC[C@H]1C(=O)N[C@H](C(=O)N[C@@H](Cc1ccccc1)C(=O)N[C@@H](C)C(=O)N[C@@H](CCCCN)C(=O)N[C@@H](CC(C)C)C(=O)N[C@@H](CC(C)C)C(=O)NCC(=O)N[C@@H](CCCCN)C(=O)N[C@H](C(=O)N[C@H](C(=O)N[C@@H](CCCCN)C(=O)N[C@H](C(=O)N[C@@H](C)C(=O)N[C@@H](CO)C(=O)N[C@@H](CO)C(=O)N[C@@H](CC(C)C)C(=O)N[C@H](C(=O)N[C@@H](CO)C(=O)N[C@@H](CCCCN)C(=O)NCC(=O)N[C@@H](CCCNC(=N)N)C(=O)NC(C(=O)N[C@@H](CCC(=O)O)C(=O)O)[C@@H](C)O)[C@@H](C)CC)C(C)C)[C@@H](C)CC)C(C)C)[C@@H](C)CC (some centres not stated) (HELM PEPTIDE1{G.I.F.P.I.F.A.K.L.L.G.K.V.I.K.V.A.S.S.L.I.S.K.G.R.[C[C@@H](O)C(N[*:1])C(=O)[*:2]].E}$$$$V2.0)
HUVEC
  IC50: 68 µM
[1]
  MIC: 5 µM (≈ 14.4 µg/mL)
[2]
  IC50: 7 µM
MDA-MB-231
  IC50: 6.2 µM
Escherichia coli
  MIC: 80 µM (≈ 230 µg/mL)
[3]
  Activity: Toxic
[4]
  minimal effective concentration: 0.0001 µM
HT-29
  IC50: 12 µM
[5]
  Activity: 700%
Pseudomonas aeruginosa
  MIC: 80 µM (≈ 230 µg/mL)
Staphylococcus aureus
  MIC: 5 µM (≈ 14.4 µg/mL)
A549
  IC50: 6 µM
